This note sets out measurements from ChEMBL document CHEMBL5236601, “Development and Utility of a PAK1-Selective Degrader” (J Med Chem, 2022).

Calls of active or inactive are those of the source. The rule behind the calls is not given here.

One may read the EC50 as the concentration that produces a half-maximal response.

Type in all cases: functional, cell-based
Assay [1] deals with MCF7. Briefly: Antiproliferative activity against human MCF7 cells assessed as cell viability measured after 72 hrs incubation by MTT assay. The gist of the method:
(§1)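 Seeded at 2 x 10^3 cells/well overnight, then exposed to a range of concentrations for 72 hours (the figure legend states 96 hr). Cell viability read by MTT, with medium alone as blank. Triplicate wells, at least three independent experiments. IC50/EC50 from curve fitting, reported as means ± SD (n=3).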
Background: Tetrazolium dyes change colour on reduction, which living cells bring about.

The next assay relates to HEY A8. Briefly: (§2) Antiproliferative activity against human HeyA8 cells assessed as cell viability measured after 72 hrs incubation by MTT assay. In short, it runs like this: as §1
In a further assay the test system is OVCAR-3. Briefly: Antiproliferative activity against human OVCAR-3 cells assessed as cell viability measured after 72 hrs incubation by MTT assay. The gist of the method:
as §1

For the next assay, the system named is OMM-1. Nature of the assay: (§3) Antiproliferative activity against human OMM-1 cells assessed as cell viability measured after 72 hrs incubation by MTT assay. The gist of the method: as §1
The nature of assay [2]: as §2. The note with it: HEY A8, 72 h. The gist of the method:
as §1

Assay [3] in a line: as §3. The note with it: OMM-1, 72 h. In short, it runs like this: as §1
Assay [4] concerns MCF7. Briefly: Antiproliferative activity against human MCF7 cells assessed as effect on doxycycline-induced PAK1-specific shRNA mediated reduction in PAK1 expression by measuring reduction in cell index after 114 hrs.

Regarding `Nc1cccc2c1CN(C1CCC(=O)NC1=O)C2=O` (centres undefined), the outcome in the assay with MCF7 [1], in the assay on HEY A8, in the assay on OVCAR-3 and with OMM-1 was inactive.
For the compound `CC(C)NC(=O)N1CC[C@@H](NC2=Nc3cc(F)ccc3N(CC(F)F)c3ccc(Cl)cc32)C1`, the EC50 in the assay with MCF7 [1] (MCF7, 72 h) worked out at 11.8 µM; in assay [2], 33.6 µM; in the assay with OVCAR-3 (OVCAR-3, 72 h) it was 8.9 µM; in assay [3], 12 µM. Further, the outcome in the assay with MCF7 [4] was Active.
